For assay [1], the system named is Candida albicans. The assay is described as follows: Ratio of ampotericin-B MIC to compound MIC against Candida albicans. The assay is classed as functional.
The test system of assay [2] is Staphylococcus aureus. Put plainly: Antibacterial activity against Staphylococcus aureus ATCC 25923 by two fold broth dilution method. In kind it is functional. (In general: In broth dilution the organism is exposed to a series of concentrations in liquid medium.)
A further assay deals with Vero. The assay is described as follows: Cytotoxicity against african green monkey Vero cells after 72 hrs by MTT assay. The assay is classed as cell-based. The settings on record: Chlorocebus sabaeus. The procedure, abridged: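 Vero cells were exposed to compounds for 72 h. Viability was measured by cellular conversion of MTT into formazan (non-radioactive proliferation assay), and the cytotoxic concentration was reported as IC50.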
(In general: Tetrazolium dyes change colour on reduction, which living cells bring about.)

The next assay has as its system Escherichia coli. The assay is described as follows: Antibacterial activity against Escherichia coli ATCC 25922 by two fold broth dilution method. The assay is classed as functional.
The test system of assay [3] is Staphylococcus aureus. Put plainly: Antibacterial activity against methicillin-susceptible Staphylococcus aureus ATCC 35556 by broth dilution method. The assay is classed as functional.
Another assay has as its system Bacillus spizizenii. Put plainly: Antibacterial activity against Bacillus subtilis ATCC 6633 by two fold broth dilution method. In kind it is functional.
The subject of assay [4] is Candida albicans. The assay is described as follows: Antifungal activity against Candida albicans after 48 hrs by two fold agar dilution method. The assay is classed as functional. A digest of the protocol: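 Two-fold serial dilutions in DMSO were tested against C. albicans by agar dilution. Cultures were incubated for 48 h at 35 °C and growth was monitored. MIC was taken as the lowest concentration (highest dilution) that arrested fungal growth.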
A general note: In agar dilution, organisms are placed on agar that contains the substance at set levels.

The test system of the next assay is Klebsiella pneumoniae. Put plainly: Antibacterial activity against Klebsiella pneumoniae by two fold broth dilution method. In kind it is functional.
In assay [5] the test system is Staphylococcus aureus. Put plainly: Antibacterial activity against methicillin-resistant Staphylococcus aureus ATCC 43866 by broth dilution method. The assay is classed as functional.
The test system of assay [6] is Staphylococcus aureus. Put plainly: Ratio of ciprofloxacin MIC to compound MIC against Staphylococcus aureus ATCC 25923. In kind it is functional.
The subject of assay [7] is Mycobacterium tuberculosis. Put plainly: Antitubercular activity against Mycobacterium tuberculosis H37Rv after 7 days by resazurin microtitre assay. In kind it is functional. The settings on record: 168 h.

≈ marks a conversion by molar mass, not a printed value.

From ChEMBL document CHEMBL3085642, “Synthesis and evaluation of novel 4-nitropyrrole-based 1,3,4-oxadiazole derivatives as antimicrobial and anti-tubercular agents” (Eur J Med Chem, 2013) come the findings set out here.

What is called MIC is the lowest concentration that inhibits growth of the organism. As usually defined, the IC50 is the concentration at which inhibition is half-maximal. As to `Cc1ccc(-c2nnc(-c3cc([N+](=O)[O-])cn3C)o2)s1`, the Ratio with Candida albicans [1] and in the assay with Staphylococcus aureus [6] was 2 throughout. Also, the MIC was found to be 0.78 µg/mL (≈ 2.69 µM) in the assay with Staphylococcus aureus [2]; 6.25 µg/mL (≈ 21.5 µM) against Escherichia coli; 1.56 µg/mL (≈ 5.37 µM) against Staphylococcus aureus [3]; 1.56 µg/mL (≈ 5.37 µM) in the assay on Bacillus spizizenii; 1.56 µg/mL (≈ 5.37 µM) with Candida albicans [4]; 12.5 µg/mL (≈ 43.1 µM) in the assay with Klebsiella pneumoniae. Besides, in the assay with Staphylococcus aureus [5], inhibition of growth (MIC) required 1.56 µg/mL (≈ 5.37 µM). Further, half-maximal inhibition in the assay with Vero (IC50) was put at 98.3 µM.
For `Cn1cc([N+](=O)[O-])cc1-c1nnc(-c2cccs2)o1`, the Ratio in the assay with Candida albicans [1] and in the assay on Staphylococcus aureus [6] was 2 in each case. Besides, the MIC with Staphylococcus aureus [2] stood at 0.78 µg/mL (≈ 2.82 µM); against Escherichia coli it was 6.25 µg/mL (≈ 22.6 µM); with Staphylococcus aureus [3], 1.56 µg/mL (≈ 5.65 µM); with Bacillus spizizenii, 1.56 µg/mL (≈ 5.65 µM); in the assay with Candida albicans [4], 1.56 µg/mL (≈ 5.65 µM); with Klebsiella pneumoniae, 50 µg/mL (≈ 181 µM). The lowest concentration to inhibit growth in the assay with Staphylococcus aureus [5] (MIC) was 1.56 µg/mL (≈ 5.65 µM). Also, it took 521 µM to reach half-maximal inhibition in the assay on Vero (IC50).
As to `O=[N+]([O-])c1c[nH]c(-c2nnc(-c3ccccc3Br)o2)c1`, the MIC in [7] came out at 0.81 µg/mL (≈ 2.42 µM); in the assay with Staphylococcus aureus [2], 1.56 µg/mL (≈ 4.66 µM); in the assay with Escherichia coli it was 1.56 µg/mL (≈ 4.66 µM); in the assay with Staphylococcus aureus [3], 1.56 µg/mL (≈ 4.66 µM); in the assay on Bacillus spizizenii it was 1.56 µg/mL (≈ 4.66 µM); with Candida albicans [4], 3.12 µg/mL (≈ 9.33 µM). The MIC was 25 µg/mL (≈ 74.6 µM) with Klebsiella pneumoniae and 3.12 µg/mL (≈ 9.33 µM) in the assay on Staphylococcus aureus [5]. Further, the IC50 with Vero was 190 µM.
Consider `O=[N+]([O-])c1c[nH]c(-c2nnc(-c3cc4cc(Cl)ccc4[nH]3)o2)c1`, for which the MIC is 3.4 µg/mL (≈ 10.3 µM) in assay [7]; 1.56 µg/mL (≈ 4.73 µM) with Staphylococcus aureus [2]; 1.56 µg/mL (≈ 4.73 µM) with Escherichia coli; 1.56 µg/mL (≈ 4.73 µM) in the assay with Staphylococcus aureus [3]; 3.12 µg/mL (≈ 9.48 µM) against Bacillus spizizenii; 3.12 µg/mL (≈ 9.48 µM) against Candida albicans [4]. Moreover, the figures for the minimal inhibitory concentration (MIC) in the assay with Klebsiella pneumoniae and in the assay with Staphylococcus aureus [5] were 25 µg/mL (≈ 75.8 µM) and 3.12 µg/mL (≈ 9.48 µM), respectively. The same compound registered an IC50 in the assay with Vero of 329 µM.
`COc1cc(/C=C/c2nnc(-c3cc([N+](=O)[O-])c[nH]3)o2)ccc1O`: the MIC in assay [7] turned out to be 23.7 µg/mL (≈ 72.2 µM); with Staphylococcus aureus [2], 3.12 µg/mL (≈ 9.52 µM); against Escherichia coli, 3.12 µg/mL (≈ 9.52 µM); in the assay with Staphylococcus aureus [3], 1.56 µg/mL (≈ 4.75 µM); against Bacillus spizizenii, 3.12 µg/mL (≈ 9.52 µM); with Candida albicans [4] it was 25 µg/mL (≈ 76.2 µM). Besides, the figures for the MIC with Klebsiella pneumoniae and in the assay on Staphylococcus aureus [5] were 100 µg/mL (≈ 305 µM) and 3.12 µg/mL (≈ 9.52 µM), respectively. In the assay with Vero, the IC50 came to 220 µM.
For `O=[N+]([O-])c1c[nH]c(-c2nnc(C3CCCNC3)o2)c1` (stereo not given), the MIC in [7] is 12.5 µg/mL (≈ 47.5 µM); in the assay on Staphylococcus aureus [2] it was 1.56 µg/mL (≈ 5.93 µM); with Escherichia coli, 3.12 µg/mL (≈ 11.9 µM); in the assay with Staphylococcus aureus [3], 1.56 µg/mL (≈ 5.93 µM); against Bacillus spizizenii, 3.12 µg/mL (≈ 11.9 µM); in the assay with Candida albicans [4], 3.12 µg/mL (≈ 11.9 µM). Moreover, the MIC in the assay with Klebsiella pneumoniae came out at 25 µg/mL (≈ 95 µM); against Staphylococcus aureus [5], 3.12 µg/mL (≈ 11.9 µM). For the same compound, the IC50 in the assay on Vero is 318 µM.
As for `O=[N+]([O-])c1c[nH]c(-c2nnc(Cc3ccccc3F)o2)c1`, the MIC amounted to 0.46 µg/mL (≈ 1.6 µM) in assay [7]; 1.56 µg/mL (≈ 5.41 µM) against Staphylococcus aureus [2]; 1.56 µg/mL (≈ 5.41 µM) in the assay on Escherichia coli; 1.56 µg/mL (≈ 5.41 µM) in the assay with Staphylococcus aureus [3]; 1.56 µg/mL (≈ 5.41 µM) against Bacillus spizizenii; 3.12 µg/mL (≈ 10.8 µM) against Candida albicans [4]. For the same compound, the MIC amounted to 25 µg/mL (≈ 86.7 µM) against Klebsiella pneumoniae and 3.12 µg/mL (≈ 10.8 µM) against Staphylococcus aureus [5]. In the assay on Vero, this compound returned a half-maximal inhibitory concentration (IC50) of 620 µM.
As to `COc1cccc(-c2nnc(-c3cc([N+](=O)[O-])c[nH]3)o2)c1`, the MIC in [7] amounted to 13.5 µg/mL (≈ 47.2 µM); against Staphylococcus aureus [2], 1.56 µg/mL (≈ 5.45 µM); with Escherichia coli, 3.12 µg/mL (≈ 10.9 µM); against Staphylococcus aureus [3], 1.56 µg/mL (≈ 5.45 µM); against Bacillus spizizenii it was 3.12 µg/mL (≈ 10.9 µM); against Candida albicans [4] it was 3.12 µg/mL (≈ 10.9 µM). Besides, the MIC in the assay with Klebsiella pneumoniae was found to be 25 µg/mL (≈ 87.3 µM); against Staphylococcus aureus [5] it was 3.12 µg/mL (≈ 10.9 µM). Besides, half-maximal inhibition with Vero (IC50) required 429 µM.
As for `N#Cc1ccc(-c2nnc(-c3cc([N+](=O)[O-])c[nH]3)o2)cc1`, the MIC was 26.8 µg/mL (≈ 95.3 µM) in assay [7]; 1.56 µg/mL (≈ 5.55 µM) in the assay on Staphylococcus aureus [2]; 3.12 µg/mL (≈ 11.1 µM) with Escherichia coli; 1.56 µg/mL (≈ 5.55 µM) with Staphylococcus aureus [3]; 3.12 µg/mL (≈ 11.1 µM) against Bacillus spizizenii; 3.12 µg/mL (≈ 11.1 µM) in the assay on Candida albicans [4]. Besides, the MIC against Klebsiella pneumoniae turned out to be 25 µg/mL (≈ 88.9 µM); with Staphylococcus aureus [5], 3.12 µg/mL (≈ 11.1 µM). In addition, the IC50 with Vero is 199 µM.
Turning to `COc1cccc(OC)c1-c1nnc(-c2cc([N+](=O)[O-])c[nH]2)o1`, the MIC in assay [7] turned out to be 5.4 µg/mL (≈ 17.1 µM); with Staphylococcus aureus [2], 1.56 µg/mL (≈ 4.93 µM); in the assay with Escherichia coli, 3.12 µg/mL (≈ 9.88 µM); against Staphylococcus aureus [3], 1.56 µg/mL (≈ 4.93 µM); against Bacillus spizizenii, 3.12 µg/mL (≈ 9.88 µM); against Candida albicans [4], 3.12 µg/mL (≈ 9.88 µM). In addition, the values for the MIC with Klebsiella pneumoniae and with Staphylococcus aureus [5] were 25 µg/mL (≈ 79 µM) and 3.12 µg/mL (≈ 9.88 µM), respectively. The same compound displayed an IC50 in the assay on Vero of 170 µM.
As for `COc1ccc(-c2nnc(-c3cc([N+](=O)[O-])c[nH]3)o2)cc1`, the minimum inhibitory concentration (MIC) in assay [7] turned out to be 34 µg/mL (≈ 119 µM); against Staphylococcus aureus [2], 1.56 µg/mL (≈ 5.45 µM); in the assay on Escherichia coli it was 6.25 µg/mL (≈ 21.8 µM); in the assay with Staphylococcus aureus [3] it was 1.56 µg/mL (≈ 5.45 µM); in the assay with Bacillus spizizenii it was 3.12 µg/mL (≈ 10.9 µM); in the assay on Candida albicans [4] it was 3.12 µg/mL (≈ 10.9 µM). Also, the MIC against Klebsiella pneumoniae was determined as 25 µg/mL (≈ 87.3 µM); against Staphylococcus aureus [5], 3.12 µg/mL (≈ 10.9 µM). For the same compound, the IC50 in the assay on Vero turned out to be 409 µM.
For the compound `O=[N+]([O-])c1c[nH]c(-c2nnc(-c3ccns3)o2)c1`, the MIC in assay [7] worked out at 62.7 µg/mL (≈ 238 µM); with Staphylococcus aureus [2], 1.56 µg/mL (≈ 5.93 µM); with Escherichia coli it was 6.25 µg/mL (≈ 23.7 µM); in the assay with Staphylococcus aureus [3] it was 1.56 µg/mL (≈ 5.93 µM); in the assay on Bacillus spizizenii, 3.12 µg/mL (≈ 11.9 µM); against Candida albicans [4], 3.12 µg/mL (≈ 11.9 µM). Besides, the values for the MIC in the assay with Klebsiella pneumoniae and against Staphylococcus aureus [5] were 25 µg/mL (≈ 95 µM) and 3.12 µg/mL (≈ 11.9 µM), respectively. The midpoint of inhibition in the assay on Vero, the IC50, lay at 532 µM.
